Measurements reported in ChEMBL document CHEMBL1157313, “Metabolites from the marine-derived fungus Chromocleista sp. isolated from a deep-water sediment sample collected in the Gulf of Mexico” (2006).
In brackets after ≈: the same amount, converted by molar mass. Activity calls are given as the source filed them. The calls are words filed in the database; no cut-off is given here.

Experiments:
Candida albicans [1] = test: Antifungal activity against Candida albicans ATCC 44506 up to 50 ug/mL after 18 hrs by broth microdilution method; format: functional, organism-based
How it was run: (§1)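 MIC by standard broth microdilution with Sabouraud dextrose broth as growth medium; plates incubated 18 h at 37 °C.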

Staphylococcus aureus = test: Antibacterial activity against Staphylococcus aureus ATCC 29213 at 50 ug/mL after 18 hrs by broth microdilution technique; format: functional, organism-based
How it was run: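 MIC by standard broth microdilution in cation-supplemented Mueller-Hinton broth; plates incubated 18 h at 37 °C; tested at 50 µg/mL.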

A549 = test: Cytotoxicity against human A549 cells at 5 ug/mL after 72 hrs by MTT assay; format: functional, cell-based
How it was run: (§2)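 Cells exposed to compound at 5 µg/mL for 72 h in 96-well format; viability read spectrophotometrically with MTT.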

NCI/ADR-RES = test: Cytotoxicity against human NCI-ADR-RES cells at 5 ug/mL after 72 hrs by MTT assay; format: functional, cell-based; how it was run: as §2
PANC-1 = test: Cytotoxicity against human PANC1 cells at 5 ug/mL after 72 hrs by MTT assay; format: functional, cell-based; how it was run: as §2
P388 = test: Cytotoxicity against mouse P388 cells at 5 ug/mL after 45 hrs by MTT assay; format: functional, cell-based
How it was run: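 Murine leukemia cells incubated 45 h with compound at 5 µg/mL in 96-well plates; cytotoxicity read spectrophotometrically using MTT.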

Candida albicans [2] = test: Antifungal activity against Candida albicans ATCC 44506 after 18 hrs by broth microdilution method; format: functional; details: ATCC 44506, 18 h; how it was run: as §1

Compound	Activity (Candida albicans [1])	Activity (Staphylococcus aureus)	Activity (A549)	Activity (NCI/ADR-RES)	Activity (PANC-1)	Activity (P388)	MIC (Candida albicans [2]) [µg/mL]
O=C1[C@H](Cc2ccccc2)NC(=O)[C@]2(O)CCCN12	inactive	inactive	inactive	inactive	inactive	inactive	–
O=C1N[C@@H](Cc2ccccc2)C(=O)N2CCC=C12	inactive	inactive	inactive	inactive	inactive	inactive	–
O=C1C(O)=C(c2ccc(O)cc2)[C@@H]2CCCN12	–	inactive	inactive	inactive	inactive	inactive	25 (≈ 108 µM)
O=C1[C@H](Cc2ccccc2)NC(=O)[C@@]2(O)CCCN12	inactive	inactive	inactive	inactive	inactive	inactive	–
